According to ChEMBL document CHEMBL1124654, “Synthesis and investigation of effects of 2-[4- [[(arylamino)carbonyl]amino]phenoxy]-2-methylpropionic acids on the affinity of hemoglobin for oxygen: structure-activity relationships” (1989):
Values joined by “and” are separate entries in the source; they are usually repeats but may differ in a detail not shown here. Equal entries are not always repeated.

Columns and labels:
Format in all cases: functional
Homo sapiens [1] = organism: Homo sapiens; test: Ability of 1 mM to reduce affinity of hemoglobin for oxygen is assessed from 50% partial pressure of oxygen in membrane free hemoglobin solution
Outline: (§1)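 Membrane-free hemoglobin: erythrocytes washed five times in 0.15 M NaCl, lysed in 5 volumes of water, filtered through paper and then down to 0.22 µm. Compound dissolved in 0.1 M HEPES, pH 7.4, hemoglobin added to a final 12.5 ± 0.5 µM, incubated 30 min at 37 °C. P50 taken from the O2-dissociation curve. Initial screen at 1 mM in duplicate.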

[2] = biological target: Hemoglobin HbA (Homo sapiens) (UniProt P69905+P68871); test: Ratio of effect of compound on affinity of hemoglobin for oxygen to that of control
Outline: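 Mean P50 with compound divided by mean P50 of the respective controls. P50 measured from O2-dissociation curves at 37 °C after 30 min in 0.1 M HEPES, pH 7.4, with hemoglobin at 12.5 ± 0.5 µM, in intact red cells or membrane-free hemoglobin.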

Homo sapiens [3] = organism: Homo sapiens; test: Ability of 1 mM compound to reduce affinity of hemoglobin for oxygen is assessed from 50% partial pressure of oxygen in intact red cells
Outline: (§2)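 Intact red cells: 30-µL aliquots of fresh heparinized normal whole blood added to 5 mL of compound diluted in 0.1 M HEPES, pH 7.4; final hemoglobin 12.5 ± 0.5 µM by spectrophotometry. Equilibrated 30 min at 37 °C, then oxygenated in the instrument chamber. P50 (mmHg PO2 at 50% deoxygenation) read from the O2-dissociation curve. Initial screen at 1 mM in duplicate.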

Homo sapiens [4] = organism: Homo sapiens; test: Ability of 1 mM to reduce affinity of hemoglobin for oxygen is assessed from 50% partial pressure of oxygen in intact red cells; outline: as §2
Homo sapiens [5] = organism: Homo sapiens; test: Ability of 0.5 mM to reduce affinity of hemoglobin for oxygen is assessed from 50% partial pressure of oxygen in intact red cells; outline: as §2
Homo sapiens [6] = organism: Homo sapiens; test: Ability of 0.2 mM to reduce affinity of hemoglobin for oxygen is assessed from 50% partial pressure of oxygen in intact red cells; outline: as §2
Homo sapiens [7] = organism: Homo sapiens; test: Ability of 0.2 mM to reduce affinity of hemoglobin for oxygen is assessed from 50% partial pressure of oxygen in membrane free hemoglobin solution; outline: as §1
Homo sapiens [8] = organism: Homo sapiens; test: Ability of 0.5 mM to reduce affinity of hemoglobin for oxygen is assessed from 50% partial pressure of oxygen in membrane free hemoglobin solution; outline: as §1
Homo sapiens [9] = organism: Homo sapiens; test: Ability of 0.05 mM to reduce affinity of hemoglobin for oxygen is assessed from 50% partial pressure of oxygen in intact red cells; outline: as §2
Homo sapiens [10] = organism: Homo sapiens; test: Ability of 0.1 mM to reduce affinity of hemoglobin for oxygen is assessed from 50% partial pressure of oxygen in intact red cells; outline: as §2
Homo sapiens [11] = organism: Homo sapiens; test: Ability of 0.05 mM to reduce affinity of hemoglobin for oxygen is assessed from 50% partial pressure of oxygen in membrane free hemoglobin solution; outline: as §1
Homo sapiens [12] = organism: Homo sapiens; test: Ability of 0.1 mM to reduce affinity of hemoglobin for oxygen is assessed from 50% partial pressure of oxygen in membrane free hemoglobin solution; outline: as §1
Homo sapiens [13] = organism: Homo sapiens; test: Ability of 0.5 mm to reduce affinity of hemoglobin for oxygen is assessed from 50% partial pressure of oxygen in intact red cells; outline: as §2
Homo sapiens [14] = organism: Homo sapiens; test: Ability of 1 mm to reduce affinity of hemoglobin for oxygen is assessed from 50% partial pressure of oxygen in intact red cells; outline: as §2

Chain of Hemoglobin HbA (Homo sapiens) (P68871 2-147 partner limits assumed): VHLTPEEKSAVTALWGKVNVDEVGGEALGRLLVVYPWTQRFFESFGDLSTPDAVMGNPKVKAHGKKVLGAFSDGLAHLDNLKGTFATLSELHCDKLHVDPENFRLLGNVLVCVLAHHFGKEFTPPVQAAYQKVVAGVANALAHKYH
Chain of Hemoglobin HbA (Homo sapiens) (P69905 2-142 limits assumed): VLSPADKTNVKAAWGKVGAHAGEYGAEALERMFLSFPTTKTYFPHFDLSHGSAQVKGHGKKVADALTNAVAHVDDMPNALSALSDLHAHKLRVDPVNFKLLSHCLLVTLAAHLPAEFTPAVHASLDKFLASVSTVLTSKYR

SMILES | Ratio [2] | P50 (Homo sapiens [1]) [mmHg] | P50 (Homo sapiens [3]) [mmHg] | P50 (Homo sapiens [8]) [mmHg] | also measured
CC(C)(Oc1ccc(NC(=N)Nc2ccc(Cl)cc2)cc1)C(=O)O | 1.14 and 1.39 | 9 | 16 |  | 
CC(C)(Oc1ccc(NC(=O)CNC(=O)c2ccc(Cl)cc2)cc1)C(=O)O | 1.14 and 1.36 | 8.5 | 12 |  | 
CC(C)(Oc1ccc(NC(=O)Nc2ccc3c(c2)OCO3)cc1)C(=O)O | 2.15 and 1.05 | 14 |  |  | P50 (Homo sapiens [4]): 9.5 mmHg
CCOC(=O)Nc1ccc(NC(=O)Nc2ccc(OC(C)(C)C(=O)O)cc2)cc1 | 1.61 and 1.27 | 10.5 | 11.5 |  | 
CC(C)(Oc1ccc(NC(=O)Nc2cc(Cl)c(Cl)cc2Cl)cc1)C(=O)O |  |  |  |  | P50 (Homo sapiens [9]): 14.25 mmHg; P50 (Homo sapiens [10]): 17.75 mmHg; P50 (Homo sapiens [6]): 31 mmHg; P50 (Homo sapiens [11]): 9 mmHg; P50 (Homo sapiens [12]): 12 mmHg; P50 (Homo sapiens [7]): 16.8 mmHg
CC(C)(Oc1ccc(-c2ccccc2)cc1)C(=O)O | 1 and 1.63 | 7 | 15.5 |  | 
CC(C)(Oc1ccc(NS(=O)(=O)Cc2ccccc2)cc1)C(=O)O | 1.34 and 1.64 | 9.16 | 11.5 |  | 
CC(C)(Oc1ccc(NC(=O)Nc2ccc(C=O)cc2)cc1)C(=O)O | 2.3 and 2.15 | 15 | 20.5 |  | 
CC(C)(Oc1ccc(NC(=O)Nc2ccc(C(=O)O)cc2)cc1)C(=O)O | 1.14 and 1 | 8 | 9 |  | 
CC(C)(Oc1ccc(CCNC(=O)c2ccc(Cl)cc2)cc1)C(=O)O [BEZAFIBRATE] | 1.63 [middle of 4 runs] | 14.2 |  | 9 | P50 (Homo sapiens [5]): 14.5 mmHg; P50 (Homo sapiens [4]): 17 mmHg
Cc1cc(C)c(NC(=O)Nc2ccc(OC(C)(C)C(=O)O)cc2)c(C)c1 | 1 and 1.26 | 6.5 | 12 |  | 
CC(C)(Oc1ccc(NC(=O)Nc2ccc([N+](=O)[O-])cc2)cc1)C(=O)O | 2.79 [middle of 4 runs] | 19 |  | 13 | P50 (Homo sapiens [13]): 21 mmHg; P50 (Homo sapiens [14]): 26.5 mmHg
O=C(O)COc1ccc(NC(=O)Nc2ccc(Cl)c(Cl)c2)cc1 | 1.14 [middle of 4 runs] |  |  | 10 | P50 (Homo sapiens [5]): 13 mmHg; P50 (Homo sapiens [6]): 11.5 mmHg; P50 (Homo sapiens [7]): 8 mmHg
CC(C)(Oc1ccc(CC(NC(=O)c2ccc(Cl)cc2)C(=O)O)cc1)C(=O)O (configuration not stated) | 1.07 and 1.26 | 7.5 | 12 |  | 
CC(C)(Oc1ccc(NC(=O)c2ccc(Cl)cc2)cc1)C(=O)O | 5.35 [middle of 4 runs] | 39 |  | 27 | P50 (Homo sapiens [4]): 37.5 mmHg and 19 mmHg
COc1ccc(NC(=O)Nc2ccc(OC(C)(C)C(=O)O)cc2)cc1OC | 2.07 and 1 | 14.5 | 8.5 |  | 
CC(C)(Oc1ccc(NC(=O)Nc2cc(Cl)c(Cl)c(Cl)c2)cc1)C(=O)O |  |  |  |  | P50 (Homo sapiens [9]): 27.5 mmHg; P50 (Homo sapiens [10]): 35 mmHg; P50 (Homo sapiens [6]): 60 mmHg; P50 (Homo sapiens [11]): 16.2 mmHg; P50 (Homo sapiens [12]): 28.5 mmHg; P50 (Homo sapiens [7]): 57.2 mmHg
CC(C)(Oc1ccc(NC(=O)COc2ccc(Cl)cc2)cc1)C(=O)O | 1.27 and 1.84 | 9.25 | 17.5 |  | 
CC(C)(Oc1ccc(NC(=O)Nc2cc(F)cc(F)c2)cc1)C(=O)O | 1.99 [middle of 4 runs] | 15.2 |  | 12.2 | P50 (Homo sapiens [5]): 15 mmHg; P50 (Homo sapiens [4]): 21 mmHg
CC(C)(Oc1ccc(CCNC(=O)c2cc(Cl)cc(Cl)c2)cc1)C(=O)O | 1.78 and 1.42 and 2.33 | 12.5 |  | 10 | P50 (Homo sapiens [5]): 17.75 mmHg; P50 (Homo sapiens [4]): 22.75 mmHg
CC(=O)Oc1ccc(NC(=O)Nc2ccc(OC(C)(C)C(=O)O)cc2)cc1 | 1.64 and 1.77 | 11.5 | 16 |  | 
COc1cc(NC(=O)Nc2ccc(OC(C)(C)C(=O)O)cc2)cc(OC)c1OC | 1.64 and 1.05 | 11.5 | 9.5 |  | 
CC(C)(Oc1ccc(NC(=O)c2cc(Cl)cc(Cl)c2)cc1)C(=O)O | 2.34 [middle of 4 runs] | 16 |  | 12.2 | P50 (Homo sapiens [5]): 19.66 mmHg; P50 (Homo sapiens [4]): 25.33 mmHg

The next lines start with results.

Ratio [2] | SMILES | P50 (Homo sapiens [1]) [mmHg] | P50 (Homo sapiens [3]) [mmHg] | P50 (Homo sapiens [8]) [mmHg] | also measured
2.88 and 1.72 | Cc1ccc(NC(=O)Nc2ccc(OC(C)(C)C(=O)O)cc2)cc1 | 26 | 15.5 |  | 
4.43 [middle of 4 runs] | CC(C)(Oc1ccc(NC(=O)Nc2cc(Cl)cc(Cl)c2)cc1)C(=O)O |  |  | 44.5 | P50 (Homo sapiens [5]): 51 mmHg; P50 (Homo sapiens [6]): 22.75 mmHg; P50 (Homo sapiens [7]): 20.5 mmHg
2 and 1.38 | CC(C)(Oc1ccc(NC(=O)Nc2ccc(F)cc2)cc1)C(=O)O | 18 | 12.5 |  | 
1.91 and 1.42 | CC(C)(Oc1ccc(NC(=O)Nc2ccccc2O)cc1)C(=O)O | 12.5 | 10 |  | 
1.42 and 1.05 | CC(C)(Oc1ccc(NC(=O)Nc2ccccc2)cc1)C(=O)O | 10 | 10 |  | 
1.68 and 1.21 | CC(C)(Oc1ccc(NC(=O)Nc2ccc(O)cc2)cc1)C(=O)O | 11 | 8.5 |  | 
2.7 and 1.64 | CC(C)(Oc1ccc(NC(=O)Nc2ccc(Cl)cc2)cc1)C(=O)O | 21.8 | 19.5 |  | 
2.29 [middle of 4 runs] | CC(C)(Oc1ccc(NC(=O)Nc2ccc(Cl)c(Cl)c2)cc1)C(=O)O |  |  | 28.5 | P50 (Homo sapiens [5]): 23.5 mmHg; P50 (Homo sapiens [6]): 15.5 mmHg; P50 (Homo sapiens [7]): 14.2 mmHg
2.89 and 1.5 | CC(C)(Oc1ccc(NC(=O)Nc2cccc(Cl)c2)cc1)C(=O)O | 22 | 17.75 |  | 
2.46 [middle of 4 runs] | CC(C)(Oc1ccc(NC(=O)Nc2cccc(Cl)c2Cl)cc1)C(=O)O |  |  | 16 | P50 (Homo sapiens [6]): 18.5 mmHg; P50 (Homo sapiens [7]): 12.5 mmHg
2.53 [middle of 4 runs] | Cc1ccc(NC(=O)Nc2ccc(OC(C)(C)C(=O)O)cc2)cc1C | 27.2 | 18.5 | 16.5 | P50 (Homo sapiens [5]): 14.5 mmHg
2.11 and 1.25 | COc1ccc(NC(=O)Nc2ccc(OC(C)(C)C(=O)O)cc2)cc1 | 19 | 12.5 |  | 
5.43 [middle of 4 runs] | CC(C)(Oc1ccc(NC(=O)Nc2ccc(Cl)c([N+](=O)[O-])c2)cc1)C(=O)O | 43.5 |  | 30 | P50 (Homo sapiens [5]): 40 mmHg; P50 (Homo sapiens [4]): 52.5 mmHg
2.04 [middle of 4 runs] | CC(C)(Oc1ccc(NC(=O)Nc2ccc(Cl)cc2Cl)cc1)C(=O)O |  |  | 15.5 | P50 (Homo sapiens [5]): 21.25 mmHg; P50 (Homo sapiens [6]): 14.75 mmHg; P50 (Homo sapiens [7]): 9.75 mmHg
2.56 [middle of 4 runs] | CC(C)(Oc1ccc(NC(=O)Nc2cc(Cl)ccc2Cl)cc1)C(=O)O |  |  | 18 | P50 (Homo sapiens [5]): 23.75 mmHg; P50 (Homo sapiens [6]): 15.83 mmHg; P50 (Homo sapiens [7]): 11.5 mmHg
3.61 and 4.21 | CC(C)(Oc1ccc(NC(=O)Nc2cc([N+](=O)[O-])ccc2Cl)cc1)C(=O)O | 23.5 | 40 |  | 
1.75 and 1.42 | CC(C)(Oc1ccc(NC(=O)Nc2ccccc2Cl)cc1)C(=O)O | 14.2 | 16.2 |  | 
